Laboratory results from ChEMBL document CHEMBL1143138, “Synthesis and antimicrobial activity of beta-lactam-bile acid conjugates linked via triazole” (Bioorg Med Chem Lett, 2008).
Converted amounts (≈) assume the structure as drawn.

How the values were obtained:
Format in all cases: functional, organism-based
[1] = test system: Candida albicans; assay: Antimicrobial activity against Candida albicans NCL1 by broth microdilution method
In short: (§1)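 Standard NCCLS broth microdilution. Fungal strains were NCL isolates and bacterial strains were NCIM cultures, with DMSO as the negative control. MIC was taken as the concentration giving 90% growth inhibition relative to the growth control, and IC50 as the concentration giving 50% growth inhibition. Values are in µg/mL.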

[2] = test system: Cryptococcus neoformans; assay: Antimicrobial activity against Cryptococcus neoformans NCL2 by broth microdilution method; in short: as §1
[3] = test system: Benjaminiella poitrasii; assay: Antimicrobial activity against Benjaminiella poitrasii NCL3 by broth microdilution method; in short: as §1
[4] = test system: Yarrowia lipolytica; assay: Antimicrobial activity against Yarrowia lipolytica NCL4 by broth microdilution method; in short: as §1
[5] = test system: Fusarium oxysporum; assay: Antimicrobial activity against Fusarium oxysporum NCL5 by broth microdilution method; in short: as §1
[6] = test system: Escherichia coli; assay: Antimicrobial activity against Escherichia coli NCIM2574 by broth microdilution method; in short: as §1
[7] = test system: Staphylococcus aureus; assay: Antimicrobial activity against Staphylococcus aureus NCIM2122 by broth microdilution method; in short: as §1

Question: For COc1ccc(N2C(=O)C(N=[N+]=[N-])C2c2ccccc2)cc1 (racemic), which IC50 [1] is on record?
Answer: 64 µg/mL (≈ 217 µM)

Question: And the MIC [1]?
Answer: > 128 µg/mL

Question: What about the IC50 [2] of the same molecule?
Answer: > 128 µg/mL

Question: What about the MIC [2] of the same molecule?
Answer: > 128 µg/mL

Question: And the IC50 [3]?
Answer: > 128 µg/mL

Question: And the MIC [3]?
Answer: > 128 µg/mL

Question: And the IC50 [4]?
Answer: 128 µg/mL (≈ 435 µM)

Question: And the MIC [4]?
Answer: > 128 µg/mL

Question: And the IC50 [5]?
Answer: 64 µg/mL (≈ 217 µM)

Question: And the MIC [5]?
Answer: > 128 µg/mL

Question: And the IC50 [6]?
Answer: 64 µg/mL (≈ 217 µM)

Question: And the MIC [6]?
Answer: > 128 µg/mL

Question: What about the IC50 [7] of the same molecule?
Answer: > 128 µg/mL

Question: What about the MIC [7] of the same molecule?
Answer: > 128 µg/mL

Question: C[C@@H]1[C@H](O)[C@@H](C)/C=C/C=C/C=C/C=C/C=C/C=C/C=C/[C@H](O[C@@H]2O[C@H](C)[C@@H](O)[C@H](N)[C@@H]2O)C[C@@H]2O[C@](O)(C[C@@H](O)C[C@@H](O)[C@H](O)CC[C@@H](O)C[C@@H](O)CC(=O)O[C@H]1C)C[C@H](O)[C@H]2C(=O)O (stereo in doubt) [AMPHOTERICIN B] was tested. Which IC50 [1] did it give?
Answer: 0.5 µg/mL (≈ 0.541 µM)

Question: And the MIC [1]?
Answer: 2 µg/mL (≈ 2.16 µM)

Question: And the IC50 [2]?
Answer: 8 µg/mL (≈ 8.66 µM)

Question: What about the MIC [2] of the same molecule?
Answer: 16 µg/mL (≈ 17.3 µM)

Question: And the IC50 [3]?
Answer: 8 µg/mL (≈ 8.66 µM)

Question: What about the MIC [3] of the same molecule?
Answer: 16 µg/mL (≈ 17.3 µM)

Question: And the IC50 [4]?
Answer: 8 µg/mL (≈ 8.66 µM)

Question: What about the MIC [4] of the same molecule?
Answer: 16 µg/mL (≈ 17.3 µM)

Question: What about the IC50 [5] of the same molecule?
Answer: 8 µg/mL (≈ 8.66 µM)

Question: And the MIC [5]?
Answer: 16 µg/mL (≈ 17.3 µM)

Question: How did the IC50 [1] turn out when C#CCNC(=O)CC[C@@H](C)[C@H]1CC[C@H]2[C@@H]3CC[C@@H]4C[C@H](O)CC[C@]4(C)[C@H]3C[C@H](O)[C@]12C was run?
Answer: 64 µg/mL (≈ 149 µM)

Question: What about the MIC [1] of the same molecule?
Answer: > 128 µg/mL

Question: And the IC50 [2]?
Answer: 128 µg/mL (≈ 298 µM)

Question: What about the MIC [2] of the same molecule?
Answer: > 128 µg/mL

Question: What about the IC50 [3] of the same molecule?
Answer: 128 µg/mL (≈ 298 µM)

Question: What about the MIC [3] of the same molecule?
Answer: > 128 µg/mL

Question: And the IC50 [4]?
Answer: > 128 µg/mL

Question: And the MIC [4]?
Answer: > 128 µg/mL

Question: And the IC50 [5]?
Answer: 64 µg/mL (≈ 149 µM)

Question: And the MIC [5]?
Answer: > 128 µg/mL

Question: And the IC50 [6]?
Answer: > 128 µg/mL

Question: And the MIC [6]?
Answer: > 128 µg/mL

Question: And the IC50 [7]?
Answer: 128 µg/mL (≈ 298 µM)

Question: What about the MIC [7] of the same molecule?
Answer: > 128 µg/mL

Question: Which IC50 [1] does the source give for OC(Cn1cncn1)(Cn1cncn1)c1ccc(F)cc1F [FLUCONAZOLE] here?
Answer: 4 µg/mL (≈ 13.1 µM)

Question: And the MIC [1]?
Answer: 32 µg/mL (≈ 104 µM)

Question: What about the IC50 [2] of the same molecule?
Answer: 16 µg/mL (≈ 52.2 µM)

Question: And the MIC [2]?
Answer: 32 µg/mL (≈ 104 µM)

Question: What about the IC50 [3] of the same molecule?
Answer: 16 µg/mL (≈ 52.2 µM)

Question: What about the MIC [3] of the same molecule?
Answer: 32 µg/mL (≈ 104 µM)

Question: And the IC50 [4]?
Answer: 32 µg/mL (≈ 104 µM)

Question: What about the MIC [4] of the same molecule?
Answer: 64 µg/mL (≈ 209 µM)

Question: What about the IC50 [5] of the same molecule?
Answer: 4 µg/mL (≈ 13.1 µM)

Question: And the MIC [5]?
Answer: 8 µg/mL (≈ 26.1 µM)

Question: Which results are given for C#CCOC(=O)CC[C@@H](C)[C@H]1CC[C@H]2[C@@H]3[C@H](O)C[C@@H]4C[C@H](O)CC[C@]4(C)[C@H]3C[C@H](O)[C@]12C?
Answer: IC50 [1]: 128 µg/mL (≈ 287 µM); MIC [1]: > 128 µg/mL; IC50 [2]: > 128 µg/mL; MIC [2]: > 128 µg/mL; IC50 [3]: > 128 µg/mL; MIC [3]: > 128 µg/mL; IC50 [4]: 64 µg/mL (≈ 143 µM); MIC [4]: > 128 µg/mL; IC50 [5]: 128 µg/mL (≈ 287 µM); MIC [5]: > 128 µg/mL; IC50 [6]: 128 µg/mL (≈ 287 µM); MIC [6]: > 128 µg/mL; IC50 [7]: 128 µg/mL (≈ 287 µM); MIC [7]: > 128 µg/mL

Question: Which IC50 [1] does the source give for C#CCNC(=O)CC[C@@H](C)[C@H]1CC[C@H]2[C@@H]3[C@H](O)C[C@@H]4C[C@H](O)CC[C@]4(C)[C@H]3C[C@H](O)[C@]12C here?
Answer: > 128 µg/mL

Question: And the MIC [1]?
Answer: > 128 µg/mL

Question: What about the IC50 [2] of the same molecule?
Answer: > 128 µg/mL

Question: And the MIC [2]?
Answer: > 128 µg/mL

Question: What about the IC50 [3] of the same molecule?
Answer: > 128 µg/mL

Question: And the MIC [3]?
Answer: > 128 µg/mL

Question: And the IC50 [4]?
Answer: 64 µg/mL (≈ 144 µM)

Question: What about the MIC [4] of the same molecule?
Answer: > 128 µg/mL

Question: What about the IC50 [5] of the same molecule?
Answer: 128 µg/mL (≈ 287 µM)

Question: And the MIC [5]?
Answer: > 128 µg/mL

Question: What about the IC50 [6] of the same molecule?
Answer: 128 µg/mL (≈ 287 µM)

Question: And the MIC [6]?
Answer: > 128 µg/mL

Question: What about the IC50 [7] of the same molecule?
Answer: 64 µg/mL (≈ 144 µM)

Question: What about the MIC [7] of the same molecule?
Answer: > 128 µg/mL

Question: For C#CCOC(=O)CC[C@@H](C)[C@H]1CC[C@H]2[C@@H]3CC[C@@H]4C[C@H](O)CC[C@]4(C)[C@H]3C[C@H](O)[C@]12C, which IC50 [1] is on record?
Answer: 32 µg/mL (≈ 74.3 µM)

Question: And the MIC [1]?
Answer: 128 µg/mL (≈ 297 µM)

Question: And the IC50 [2]?
Answer: 64 µg/mL (≈ 149 µM)

Question: What about the MIC [2] of the same molecule?
Answer: > 128 µg/mL

Question: What about the IC50 [3] of the same molecule?
Answer: 128 µg/mL (≈ 297 µM)

Question: And the MIC [3]?
Answer: > 128 µg/mL

Question: And the IC50 [4]?
Answer: 128 µg/mL (≈ 297 µM)

Question: And the MIC [4]?
Answer: > 128 µg/mL

Question: And the IC50 [5]?
Answer: 64 µg/mL (≈ 149 µM)

Question: And the MIC [5]?
Answer: > 128 µg/mL

Question: What about the IC50 [6] of the same molecule?
Answer: 128 µg/mL (≈ 297 µM)

Question: And the MIC [6]?
Answer: > 128 µg/mL

Question: What about the IC50 [7] of the same molecule?
Answer: 128 µg/mL (≈ 297 µM)

Question: And the MIC [7]?
Answer: > 128 µg/mL

Question: What does the source list for CC1(C)S[C@@H]2[C@H](NC(=O)[C@H](N)c3ccccc3)C(=O)N2[C@H]1C(=O)O [AMPICILLIN]?
Answer: IC50 [6]: 1 µg/mL (≈ 2.86 µM); IC50 [7]: 4 µg/mL (≈ 11.4 µM)

Question: What does the source list for CN(C)[C@@H]1C(O)=C(C(N)=O)C(=O)[C@@]2(O)C(O)=C3C(=O)c4c(O)cccc4[C@@](C)(O)[C@H]3C[C@@H]12 [TETRACYCLINE]?
Answer: IC50 [6]: 4 µg/mL (≈ 9 µM); MIC [6]: 8 µg/mL (≈ 18 µM); IC50 [7]: 8 µg/mL (≈ 18 µM); MIC [7]: 16 µg/mL (≈ 36 µM)

Question: Which IC50 [1] does the source give for COc1ccc(N2C(=O)C(N=[N+]=[N-])C2c2ccc(Cl)cc2)cc1 (racemic) here?
Answer: 64 µg/mL (≈ 195 µM)

Question: What about the MIC [1] of the same molecule?
Answer: > 128 µg/mL

Question: What about the IC50 [2] of the same molecule?
Answer: 64 µg/mL (≈ 195 µM)

Question: What about the MIC [2] of the same molecule?
Answer: > 128 µg/mL

Question: What about the IC50 [3] of the same molecule?
Answer: > 128 µg/mL

Question: What about the MIC [3] of the same molecule?
Answer: > 128 µg/mL

Question: What about the IC50 [4] of the same molecule?
Answer: > 128 µg/mL

Question: What about the MIC [4] of the same molecule?
Answer: > 128 µg/mL

Question: What about the IC50 [5] of the same molecule?
Answer: 64 µg/mL (≈ 195 µM)

Question: What about the MIC [5] of the same molecule?
Answer: > 128 µg/mL

Question: And the IC50 [6]?
Answer: 128 µg/mL (≈ 389 µM)

Question: And the MIC [6]?
Answer: > 128 µg/mL

Question: And the IC50 [7]?
Answer: > 128 µg/mL

Question: And the MIC [7]?
Answer: > 128 µg/mL
